Measurements taken from the EternaBench riboswitch data.

System: MS2 coat protein
Test: apparent Kd, MS2 coat protein; higher = weaker binding; RNA-MaP array; FMN 200 µM where present
Procedure, shortened: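 The titrant was SNAP-549-labelled MS2 coat protein, run from 0.7 or 1.5 nM in doubling steps to 3 µM. It was applied to designs transcribed by stalled E. coli RNA polymerase on Illumina sequencing-chip clusters, without ligand first and then with constant ligand, in 100 mM Tris-HCl pH 7.5, 80 mM KCl, 4 mM MgCl2, BSA, DTT, yeast tRNA and Tween-20. The apparent Kd is the median of filtered per-cluster binding-curve fits, with green signal normalised to red-channel RNA signal and control-cluster median Fmax.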

[1] = designed as: ON switch for flavin mononucleotide, no ligand
[2] = ligand present: flavin mononucleotide, designed as: ON switch for flavin mononucleotide
[3] = designed as: OFF switch for flavin mononucleotide, no ligand
[4] = ligand present: flavin mononucleotide, designed as: OFF switch for flavin mononucleotide

Sequence | apparent Kd [1] [nM] | apparent Kd [2] [nM] | apparent Kd [3] [nM] | apparent Kd [4] [nM]
GGGUACAUCGGAGGAUAUCAUGUAAAUACAUGAGGAUCACCCAUGUCGUUGGAGACAUCGGAGAUUGAGAAGGCCGAUGUACCG | 199 | 339 |  | 
GGGUACAUCGGAGGAUAUCAUGUAAAUACAUGAGGAUCACCCAUGUCUAUGGAGACAUCGGAGAUUGAGAAGGCCGAUGUACCG | 14.4 | 150 |  | 
GGGUACAUCGGAGGAUAUCAUGUAUAUACAUGAGGAUCACCCAUGUCGUACGAGAGUACGGAGAUUGAGAAGGCCGAUGUACCG | 39.4 | 14.4 |  | 
GGGUACCUGACAUGAGGAUCACCCAUGUCGUGCCUCUGCGGCAAGGAUAUGAUCGCUCGUGUAGGUCAGAAGGUGCCGUUGUUA | 66.2 | 6.7 |  | 
GGGUAGGUAGGAUAUGCGUGCAGGGUGUCUUCCAAUGAUCAACAUGAGGAUCACCCAUGUAGAAGGAUCGAGCU |  |  | 331 | 319
GGGUCACAUGAGGAUCACCCAUGUGAGGAUAUGAUACUAUGUACUUCGGUACAUAGUAUCAGAAGGCACAUCCC |  |  | 19.2 | 35.7
GGGUGACAUGAGGAUCACCCAUGUCAGGAUAUUGAGCUUGAGCUGAAAAGUUCGAGUUCGAGAAGGGACUGCCC |  |  | 52 | 229
GGGUGGCGUAGAGGAUAUGUGUUACAUGAGGAUCACCCAUGUGCAUAUGAUGUUCGUGUGUCUGCAUAGAAGGCUACGUCGCUA | 28.3 | 27.6 |  | 
GGGUGGGUACAGAAGGGAGUGAUGGGUUUUUGGUUUGACAUGAGGAUCACCCAUGUUUAUCUGGUUCAGGAUAUGUAGUGGUGG | 149 | 97.3 |  | 
GGGUGUGAAGGAUAUACAUGAGGAUCACCCAUGUGAGAGGAGAAUGUUGAGGAGGUUGGUAGAAGGUCAGGAGG |  |  | 93.8 | 67.6
GGGUUUGGAGGAUAUACAAUCCCGGGCCGAAAGGUUUGGGUACAUGAGGAUCACCCAUGUAGAAGGCCGGGCCC |  |  | 19.2 | 27.3
GGGUUUGGAGGAUAUACAUGAGGAUCACCCAUGUAGGGCCCGGGUAUUCCCGGGCCCUGUAGAAGGCCGGGCCC |  |  | 14.1 | 16.5
GGUACCAACACAGGAUAUGCAAUCCUUUGGGUUGCAGAAGGGUGAAAACAUGAGGAUCACCCAUGUGGUACCGGGCGUGAGCCC | 473 | 39.8 |  | 
GGUACCAACACAGGAUAUGCUAUCCUUUGGGUAGCAGAAGGGUGAAAACAUGAGGAUCACCCAUGUGGUACCGGGCGUGAGCCC | 519 | 45.4 |  | 
GGUACCCUGGUUCUUCAAAAUACAUGAGGAUCACCCAUGUACUAGGAUAUCGCGCGAACCCUCGCUGAGAAGGAGUCGAUGGGC |  |  | 22 | 23.4
GGUACUCAAAGAGUACCAAAACGAACAUGAGGAUCACCCAUGUAGGAUAUGCUACUCAAAGAGUAGCAGAAGGACAUGUGCAGA |  |  | 29.6 | 149
GGUACUCAAAGAGUACCAAUACGAACAUGAGGAUCACCCAUGUAGGAUAUGCUACUCAAAGAGUAGCAGAAGGACAUGUCCCUA |  |  | 13.1 | 35.2
GGUACUCAAAGAGUACCAAUACGAACAUGAGGAUCACCCAUGUAGGAUAUGCUACUCAAAGAGUAGCAGAAGGACAUGUGCCUG |  |  | 17.9 | 95.1
GGUACUCAAAGAGUACCAAUACGAACAUGAGGAUCACCCAUGUAGGAUAUGCUACUCGAAGAGUAGCAGAAGGACAUGUGCCUA |  |  | 16.9 | 113
GGUACUCAAAGAGUACCAAUAUGAACAUGAGGAUCACCCAUGUAGGAUAUGCUACUCAAAGAGUAGCAGAAGGAUAUGUGUCUA |  |  | 19.6 | 21.2
GGUACUCAAAGAGUACUGUUUUGAACAUGAGGAUCACCCAUGUAGGAUAUGCGAGUUUUGAAUUUGCAGAAGGACAUUUUUAGC |  |  | 17.2 | 18.9
GGUCCAAUAUGAGGAUAUAGCAUCUUAUUGAUGCUAGAAGGCGUGUCGGUAGACAUGAGGAUCACCCAUGUAUUACAAUGGACC | 110 | 29.4 |  | 
GGUCCAUUAUGAGGAUAUGGCACCUUAUUGGUGCCAGAAGGCAUAUGUCUUCACAUGAGGAUCACCCAUGUAAUAAAUUGGACC | 17.4 | 19.5 |  | 
GGUCGUCACAUAUACAUGAGGAUCACCCAUGUCAAAAGACAUGAGGAUAUGGAUCCUAAUUGGAUCCAGAAGGCAUGGACGACC | 986 | 47.3 |  | 
GGUCGUCACAUAUACAUGAGGAUCACCCAUGUGAAAACACAUGAGGAUAUGGAUCCUAAUUGGAUCCAGAAGGCAUGGACGACC | 42.1 | 7.63 |  | 
GGUCGUCACAUUAACAUGAGGAUCACCCAUGUAAAAUAACAUGAGGAUAUGCAUCCUAAUUGGAUGCAGAAGGCAUGGACGACC | 7.86 | 6.02 |  | 
GGUCGUCAGAUUAACAUGAGGAUCACCCAUGUCUUUUGACAUGAGGAUAUGGAUCCUAAUUGGAUCCAGAAGGCAUGGACGACC | 1170 | 104 |  | 
GGUCUGACAUAAGGAUAUGCUCAGGAUAACUGAGCAGAAGGUAUGUGAAAACAUGAGGAUCACCCAUGUGAUCAAUACAGACCA | 18.8 | 19.5 |  | 

Sequence | apparent Kd [1] [nM] | apparent Kd [2] [nM] | apparent Kd [3] [nM] | apparent Kd [4] [nM]
GGUGCGUAUGUGAGGAUAUGCUGGUCCUUGGAUCAGCAGAAGGCACAUGAGGAUCACCCAUGUGGUGUCGUACG |  |  | 68.9 | 516
GGUGCGUAUGUGAGGAUAUGCUGGUCCUUGGAUCAGCAGAAGGCACAUGAGGAUCACCCAUGUGGUGUCGUCCC |  |  | 426 | 21.1
GGUGCGUAUGUGAGGAUAUGCUGGUCCUUGGCUCGGCAGAAGGCACAUGAGGAUCACCCAUGUGGUGUCGUUCC |  |  | 52.5 | 222
GGUGCGUUUGUGAGGAUAUGCUGGUCCUUGGAUCAGCAGAAGGCACAUGAGGAUCACCCAUGUGGUGUCCCUCC |  |  | 168 | 291
GGUGGAAGCACAGGAUAUGUUGAUUUUAUGGUGUUACAUGAGGAUCACCCAUGUCCGCGAUUCUAACAGAAGGGUGCAUGGAUG | 543 | 59.9 |  | 
GGUGGACAUGAGGAUCACCCAUGUGAGGAUAUCGGCCGGUUCGUGGUGGCUGGCUUCUCGAGAAGGCGCAUAGU |  |  | 55.8 | 65.7
GGUGGACAUGAGGAUCACCCAUGUGAGGAUAUCGGCUGUCUACUCGCUGACGGCUGCUCGAGAAGGCGCAUUGU |  |  | 45.4 | 61.5
GGUGGGUUGCUGCCGGCACAUGAGGAUCACCCAUGUUUUGGGAAGGAUAUGGUACCUUUUUGGUGCCAGAAGGUCCCGUUGGUG | 733 | 1000 |  | 
GGUGGUGAGCAAGGAUAUCGCCACUGCGUGACCUCACAACGGAUACAUGAGGAUCACCCAUGUGGCGAGAAGGUGCGGGAACGG |  |  | 29.4 | 44
GGUGUACAUGAGGAUCACCCAUGUCGACCGCUCACAGGAUAUUUAAUACAAACUGGUAGCGGAGAAGGGUGAGGAA | 295 | 312 |  | 
GGUGUCAUCGAGAAGGCCUCAACAUGAGGAUCACCCAUGUUGUAAUAUGGGAGGAUAUCGAUGAUACAGCUACGUUUCGUAGCG | 19.9 | 6.57 |  | 
GGUUAAUAUCGAGGAUAUGUCUAGACACAUGAGGAUCACCCAUGUAUGUGUAUAGAAGGCGAUAUUAACAGCAUGUUACAUGCG | 38.8 | 16.4 |  | 
GGUUAAUGCAAGGAUAUGCUAUUAUUUUAUUUUGCAGAAGGUGCAACAUGAGGAUCACCCAUGUUGGAGGGUUU |  |  | 19.8 | 26.1
GGUUGACAUAGUCAUCCUUAACGAACAUGAGGAUCACCCAUGUAGGAUAUGCUACUCAAAGAGUAGCAGAAGGGCGUGUGUCUU |  |  | 28.3 | 36.1
GGUUGGCGAGGAUAUACAUGAGGAUCACCCAUGUGGUCCUAAAAUAAAAUAAACCUUUGUAGAAGGCGCGGGUC |  |  | 268 | 428
GGUUGGCGAGGAUAUACAUGAGGAUCACCCAUGUGGUCCUGUGGCUGGUCUUAACUUUGUAGAAGGCGCGGGUC |  |  | 66 | 82.8
GGUUGUCAUCGUCAUCCUUUCGGUACAUGAGGAUCACCCAUGUAGGAUAUGCUGCGCUCGGUGUGGCAGAAGGGCGUGUGUGUU |  |  | 23.8 | 40.3
GGUUGUCAUCGUCAUCCUUUCUGUACAUGAGGAUCACCCAUGUAGGAUAUGCUGCUCUCGGUGUGGCAGAAGGGCGUGUGUCUU |  |  | 34.2 | 37.6
GGUUGUGUGUAAGGAUAUGCAUCACUGAGAAAUUUAGUGAGGAAGAUCACAUGAGGAUCACCCAUGUAGAAGGUACACACGUGG |  |  | 10.7 | 50.1
GGUUUGCGGCAGGAUAUCCAUCCGCGGUGUGGUGGAGAAGGGCUGACAUGAGGAUCACCCAUGUGCGUCCUGUU |  |  | 25.1 | 30.5
GUAAAUCAUGUAGGAUAUGCAUGGCGAAGCUACGCAGAAGGACAUGAGGAUCACCCAUGUCUGUCCGUCUGGAUACAGACGGAC |  |  | 24.6 | 195
GUAAGUACGAGAGGAUAUUGACAUGAGGAUCACCCAUGUAUUUGGGAGUGUUCACUGAAUUCUUACGAGAAGGCUUGUACAUAC |  |  | 221 | 220
GUACAGUAGUGAGGAUAUACGAGAUCGAUAGAUCGGCGAUCCAAUUAUACAUGAGGAUCACCCAUGUAGAAGGCACUUCUGUAC |  |  | 8.37 | 66.9
GUACAGUAGUGAGGAUAUACGAGAUCGAUAGAUCGGCGAUCCAUUAAUACAUGAGGAUCACCCAUGUAGAAGGCACUUCUGUAC |  |  | 5.84 | 82.5
GUACCUUAUGAGAAGGCGAUCAUGAAACAUGAUCGAGGAUAUCAUGUAAACAUGAGGAUCACCCAUGUAUGGGUAUUAUGGUAA | 31.8 | 10.2 |  | 
GUACGUGGACAGAAGGUGACAUGAGGAUCACCCAUGUUAGCUCGGGUACGAGCGAUCCGCGUGAUUGAGGAUAUGUCUGCGGGC |  |  | 39.7 | 59
GUAGAGUAAGGAUAUGGUGAAUAGGAUAGAAUGGUUAGAAACCAGAAGGUACAUGAGGAUCACCCAUGUAAUGU |  |  | 21 | 21.1
